This note sets out measurements from ChEMBL document CHEMBL4513216, “Probing the Open Global Health Chemical Diversity Library for Multistage-Active Starting Points for Next-Generation Antimalarials” (ACS Infect Dis, 2020).

Each structure is given as a SMILES string.

This data set is described as follows: Toxicity liver stage against HepG2, at 10uM. The data set is classed as cell-based. Details: test concentration 10 uM, cell line HepG2-A16-CD81EGFP. Particulars: human, HepG2-A16-CD81EGFP cells; read-out: INHIBITION
Put shortly:
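Uninfected HepG2-A16-CD81EGFP cells, 3 × 10^3 per well, 1536-well, plated on prespotted compound at 10 μM final, parasite-free screening media added to match infected plates; puromycin 10 μM positive, DMSO 0.5% negative; run in parallel with 48 h PbLuc assay at 37 °C, 5% CO2; viability by CellTiter-Glo luminescence, normalized to controls.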
For the compound `CN1CCC(NC(=O)NCc2csc(Br)c2)CC1`, the cytotoxicity at 10 µM was -8.92%. For `CC(C)(C)c1cc(C[C@H]2CNCC[C@H]2CC(=O)NCc2cccs2)no1`, the cytotoxicity at 10 µM was -2.28%. As for `CCOC(=O)CNC(=O)NCc1cccn1Cc1cccc(C)c1`, the cytotoxicity at 10 µM is 9.24%. Take `CCC(C)[C@H](NC(=O)c1cc(F)ccc1-n1cnnn1)C(=O)OC` (some centres not stated): the cytotoxicity at 10 µM worked out at 2.53%.

As for `COC(=O)c1cc2c(=O)n(C3CCCC3)ccc2nc1C`, the cytotoxicity at 10 µM was -43.9%. Then `O=c1c(NCCc2ccc(O)cc2)c(NCc2ccco2)c1=O`, with -10.7%.

Turning to `O=C(CCCNc1ncccn1)Nc1ccc(Cn2cncn2)cc1`, the cytotoxicity at 10 µM amounted to 0.55%.

Regarding `COc1ccc2cc(NC(=O)CCCNc3ncccn3)cnc2c1`, the cytotoxicity at 10 µM is -50.5%. `CCOc1cc(NC(=O)C2CC(=O)N(c3cccc(OC)c3)C2)ncn1` (configuration not stated): the cytotoxicity at 10 µM is -4.31%. As for `O=S(=O)(NCC(O)c1ccoc1)c1ccc(Cl)s1` (configuration not stated), the figure is -9.34%. As to `CC(C)c1nc(-c2cc(C(=O)O)c3ccccn23)cs1`, the cytotoxicity at 10 µM was determined as 7.43%.

In the case of `Cc1ccc(CN2CC[C@@H]3CN(S(C)(=O)=O)CCO[C@@H]3C2)o1`, the cytotoxicity at 10 µM was 8.76%. `CC(C)N1CCCc2sc(C(=O)NC3CC3)nc21`: the cytotoxicity at 10 µM is -143%.

In the case of `O=c1cc(Cn2cncn2)nc2n1CCCN(Cc1ccco1)C2`, the cytotoxicity at 10 µM was found to be 7.61%. Turning to `CNC(=O)CSc1cnn(CC(=O)Nc2cccc(Cl)c2C)c(=O)c1Cl`, the cytotoxicity at 10 µM is -17.6%. Regarding `CC(C)(C)NCc1nn(Cc2ccccc2)nc1-c1ccccc1`, the cytotoxicity at 10 µM was determined as 11.9%. For the compound `COc1cccc(C(C)Nc2ncnc3c2NC(=O)CN3)c1` (configuration not stated), the cytotoxicity at 10 µM amounted to 9.76%. As for `COc1ccc(CNc2ncnc3c2NC(=O)CN3)cc1`, the figure is 11.8%. As to `CCN(CC)C(=O)c1ccn(COc2cc(C)cc(C)c2)n1`, the cytotoxicity at 10 µM was 13.9%. On to `Cc1cc(N(C)C)nc(C2COCCN2Cc2cscn2)n1` (configuration not stated), for which the cytotoxicity at 10 µM is -6.94%.

As for `O=C(CCc1ccc(Cl)cc1)N[C@@H]1CC[C@@H](O)[C@@H]1O`, the cytotoxicity at 10 µM is 3.85%. As to `COCCN1CCC(c2cncc(-c3ccccc3C)n2)CC1`, the cytotoxicity at 10 µM was -15.1%. On to `O=C1NCC2(CCCN(Cc3ccc(F)cc3)C2)Oc2ccccc21` (configuration not stated), for which the cytotoxicity at 10 µM is -12.8%.

On to `Cc1noc(C)c1-c1cccc(CC2CCN(C(=O)c3cc[nH]n3)C2)n1` (configuration not stated), for which the cytotoxicity at 10 µM is 2.31%. Regarding `CCn1cc(CN2C[C@@H]3CCCN3C[C@@H]2CCSC)c(C)n1`, the cytotoxicity at 10 µM worked out at 3.29%. On to `O=C(c1cn(-c2ccc(C(F)(F)F)cn2)nn1)N1CCCCCC1`, for which the cytotoxicity at 10 µM was -57.4%. Turning to `N#Cc1cc(F)ccc1Cn1cncn1`, the cytotoxicity at 10 µM came to 11.4%. In the case of `N#Cc1ccc(CN2CCCC(Cn3cncn3)C2)c(F)c1` (configuration not stated), the cytotoxicity at 10 µM came out at 0.762%. Turning to `O=C(CCc1ccccc1)NCC(O)c1c(F)cccc1F` (configuration not stated), the cytotoxicity at 10 µM was -0.558%. As for `Cc1cccc(S(=O)(=O)NCc2cccc(CS(C)(=O)=O)c2)c1`, the figure is -18.4%; as for `CC(NCc1nnc2n1CCCC2)c1nc(Cc2ccccc2)no1` (configuration not stated), -45.1%. Turning to `N#CCCN(CCC#N)C(=O)c1cccc(N2CCNC2=O)c1`, the cytotoxicity at 10 µM was -18.7%. As to `Cc1ccccc1C(=O)NCC(=O)NCc1ccccn1`, the cytotoxicity at 10 µM was -11.9%. For the compound `Cc1csc(N2CCN(Cc3cscn3)CC2C)n1` (configuration not stated), the cytotoxicity at 10 µM amounted to 16%. `Cc1occc1C(=O)NC1CCN(C(=O)Nc2cccnc2)CC1`: the cytotoxicity at 10 µM was 8.98%.

In the case of `Cc1noc(C2CCN(CC(=O)N3CCNC(=O)C3)CC2)n1`, the cytotoxicity at 10 µM is 2.41%. As for `CC(=O)N(CCc1ccccc1)CC(=O)Nc1ccccc1C#N`, the figure is 6.59%; as for `COCCOC1CCN(C(=O)NCc2coc3ccccc23)CC1`, -8.93%. For `Cc1ccnc(NCc2ccccc2N2CCOCC2)n1`, the cytotoxicity at 10 µM is -0.268%. Regarding `CN1CCN(c2ccc(Br)cc2NC(=O)c2ccco2)CC1`, the cytotoxicity at 10 µM is -6.09%. `NCc1ccc(N2CCN(c3ncccn3)CC2)c(F)c1`: the cytotoxicity at 10 µM was -50.8%. As to `Cn1cc(CCCN2CCN(Cc3cccc(O)c3)CC2)cn1`, the cytotoxicity at 10 µM was -52.5%. As to `CCN(Cc1csc(C)n1)c1cccc(CO)c1`, the cytotoxicity at 10 µM was -6.55%. As to `CC/C=C(/C)C(=O)NS(=O)(=O)c1ccc(C#N)c(C(F)(F)F)c1`, the cytotoxicity at 10 µM worked out at 2.99%.

On to `CC(C)c1ccc(S(=O)(=O)Cc2nc(N)nc(N(C)C)n2)cc1`, for which the cytotoxicity at 10 µM was -11.1%. As for `COC(=O)c1ccc(C(=O)NCc2ccc(Br)cc2)cn1`, the cytotoxicity at 10 µM is -23.2%.

For `CCOCc1ccccc1NC(=O)NC1CCN(C(=O)OCC)CC1`, the cytotoxicity at 10 µM was -14.5%.

As for `Cc1cc(Cl)c2c(c1)C1(NC(=O)c3cccnc3N1)C(=O)N2` (configuration not stated), the cytotoxicity at 10 µM stood at 4.97%. For `O=c1ccc(-c2ccccc2F)nn1CCN1CCCS1(=O)=O`, the cytotoxicity at 10 µM is -10%.

With `COCC1CN(C(=O)Cc2ccsc2)Cc2c1cnn2C` (configuration not stated), the cytotoxicity at 10 µM was -67%. Take `CN1CCN(Cc2ccc(F)cc2)Cc2cccnc21`: the cytotoxicity at 10 µM is -80.2%. Turning to `CN(C)C(=O)COCC1CN(Cc2ccsc2)Cc2nccn2C1` (configuration not stated), the cytotoxicity at 10 µM was -72.3%. As for `O=C(NC1CCC1)c1c2c(N3CCCC3)ncnc2n2ccccc12`, the figure is -82.4%. On to `CC(=O)NCC(=O)N1Cc2nccn2CC(Cn2cccn2)C1` (configuration not stated), for which the cytotoxicity at 10 µM is 2.44%. `Cn1cccc1-c1cc(C(=O)N2CCCC2c2nccs2)[nH]n1` (configuration not stated): the cytotoxicity at 10 µM worked out at 3.78%.

In the case of `Cc1ncc(CC(=O)N2CCC3(CCC(=O)N(CCO)C3)CC2)c(=O)[nH]1`, the cytotoxicity at 10 µM was -44.7%. For the compound `Cc1cc(C(=O)NCCC2CN(C)CCO2)c2cccc(C)c2n1` (configuration not stated), the cytotoxicity at 10 µM was -2.94%. As for `COc1ccc(-c2nc(CN3CCCC(OC)C3)c(C)o2)c(F)c1` (configuration not stated), the figure is -37.8%; as for `CC(=O)N[C@@H]1CN(CC(=O)NCc2ccccc2C)C[C@H]1C(C)C`, 4.25%. For `CNC(=O)C(C)NC(=O)c1cc(COc2ccc(OC)cc2Cl)[nH]n1` (configuration not stated), the cytotoxicity at 10 µM came out at 5.27%. `Cc1nc2c(c(NCc3cc4ccccc4s3)n1)CCNCC2`: the cytotoxicity at 10 µM was -48.3%. As for `COc1ccc(CC2CN(C(=O)c3ocnc3C)CCO2)cc1` (configuration not stated), the figure is 11.4%; as for `Cc1cc(C(=O)N2C[C@@H](C(=O)O)[C@H](C(C)C)C2)cs1`, -10.4%. `O=C(O)c1ccccc1-c1c(-c2ccccc2)ncn1C[C@H]1CCCN1`: the cytotoxicity at 10 µM came to 6.07%. As for `Cc1nc(N(C)C/C=C/c2ccccc2)c2cnn(C)c2n1`, the figure is 0.0448%; as for `O=C(CC1CCc2ccccc21)NC1(C(=O)O)CCOCC1` (configuration not stated), -2.13%; as for `O=C1CCCN1CCc1noc(-c2ccc3[nH]cnc3c2)n1`, 8.74%.

Consider `Cc1cnc(N(C)Cc2cnc3ccccc3n2)nc1N(C)C`, for which the cytotoxicity at 10 µM came to 6.7%. On to `COCC1CCN(S(=O)(=O)N2C[C@H](c3ccccc3)[C@@H](N)C2)CC1`, for which the cytotoxicity at 10 µM stood at 1.12%. As to `Cc1nc(N2C[C@@H](CN3CCCCC3)[C@@H](CO)C2)c2sccc2n1`, the cytotoxicity at 10 µM was -5.12%.

As for `O=C(c1cccc(OCc2cscn2)c1)N1CCOCC1`, the cytotoxicity at 10 µM is -6.13%. Then `CNc1cc(N2CCCC2CNCc2csc(C(C)C)n2)ncn1` (configuration not stated), with -14.9%.

With `CC(Cn1cccn1)NC(=O)NCCc1cccnc1` (configuration not stated), the cytotoxicity at 10 µM is -5.25%. Consider `CCn1cnnc1C1CCN(C(=O)c2cc(C)c(C)s2)CC1`, for which the cytotoxicity at 10 µM was -26.9%.

Consider `COc1ccccc1COCC(O)CN1CCC(c2ccn[nH]2)CC1` (configuration not stated), for which the cytotoxicity at 10 µM was -2.54%. Turning to `COc1ccccc1C(O)CNc1c(C#N)c(=O)n(C)c(=O)n1C` (configuration not stated), the cytotoxicity at 10 µM was -2.9%.

In the case of `CCC1CN(C(=O)NCc2cccnc2-n2cccn2)CCO1` (configuration not stated), the cytotoxicity at 10 µM was -12.5%. On to `Cc1nc(C)n(CC2CCCN2Cc2nc3ccccc3c(=O)[nH]2)n1` (configuration not stated), for which the cytotoxicity at 10 µM is -4.35%. On to `CCN(Cc1nc2c(cnn2C)c(=O)[nH]1)c1ccccc1`, for which the cytotoxicity at 10 µM was -7.36%. As for `Cc1cnc(CNC(=O)NCc2cccnc2N(C)C)s1`, the figure is -12.4%; as for `N#Cc1cccc(S(=O)(=O)NC(=O)COc2ccc3c(c2)CCC3)c1`, 1.33%; as for `CN(Cc1noc(C2CC2)n1)C1CCN(Cc2ccncc2)C1` (configuration not stated), -10.6%. Take `CCN(Cc1ccc2c(c1)OCO2)C(=O)c1ccc(C)[nH]c1=O`: the cytotoxicity at 10 µM is -7.21%. In the case of `CCc1n[nH]c(C2CN(C(=O)c3cnc(C)s3)CCO2)n1` (configuration not stated), the cytotoxicity at 10 µM is -6.64%.

For the compound `Cc1ccc(N2CCCC(NCc3nc(C)c(C)o3)C2)nn1` (configuration not stated), the cytotoxicity at 10 µM was -3.18%. With `Cn1nc2c(cc1=O)CN(Cc1nnc(-c3ccco3)o1)CC2`, the cytotoxicity at 10 µM is -4.64%.

In the case of `Cc1cnnn1Cc1nnn2c1CN(Cc1cccs1)CCC2`, the cytotoxicity at 10 µM was found to be 8.28%. Take `Cc1nc(CN2CCC3(CC2)NC(=O)CC3c2ccncc2)cs1` (configuration not stated): the cytotoxicity at 10 µM stood at 5.79%. Then `Cc1ccc(CN2CC(C(=O)Nc3ccccc3)C3(CCOCC3)C2)s1` (configuration not stated), with -17.5%; and `c1ccc(CN2CCc3ncnc(-c4ccncc4)c3CC2)nc1`, with -73.1%. Turning to `CN(C)C(=O)COCc1nnc2n1CCN(Cc1ccoc1)C2`, the cytotoxicity at 10 µM was found to be 8.49%. As for `Cn1nc(CN2CCCCC2)c2c1CN(C(=O)c1cccc(C#N)c1)C2`, the figure is -2.21%; as for `c1cc(CN2C[C@@H]3OCCN(CC4CCCO4)[C@@H]3C2)cs1` (some centres not stated), -76.9%; as for `Cc1nc(C2(O)CCCNCC2)sc1CCOc1ccc(F)c(F)c1` (configuration not stated), -21.4%. Regarding `c1cncc(OC[C@@H]2CC[C@H]3[C@H](CCN3Cc3cccs3)O2)c1`, the cytotoxicity at 10 µM is 6.23%. As for `CNc1nc2cn(CCc3ccc(F)cc3)c(=O)c-2c[nH]1`, the cytotoxicity at 10 µM was 7.55%.

Take `O=c1[nH][nH]c2cn(-c3ccc(Br)cc3)c(=O)n12`: the cytotoxicity at 10 µM was -11.8%.
